High-throughput results: PubChem, several laboratories
Rev-erbA mod – modulators of human Rev-erb alpha DNA binding. P20393. Rev-erbα–FITC-DNA binding, fluorescence polarization, 90 min. activity, % at 10 µM. actives 0.79% (n = 370,000). AID 1259318;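 active means activity above about 14%, limit read from the data; passing the limit was not always enough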;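 further: 0% = DMSO wells with 35 nM protein and 100% = DMSO wells with 750 nM protein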
NR2E3 ag-1 – activates human photoreceptor nuclear receptor NR2E3 | GST-NR2E3/biotin-RetCOR TR-FRET, 1536-well | inhibition of corepressor binding, % at 4.78 µM | AID 2300 | actives 0.12% (n = 320,000);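 active means percent inhibition above the cutoff of mean plus 3 SD of all tested compounds, set per screening campaign, cut at about 20% in these data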;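 further: 0% = DMSO wells and 100% = biotin wells as full block of FRET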
Target sequence (Q9Y5X4 whole entry, looked up): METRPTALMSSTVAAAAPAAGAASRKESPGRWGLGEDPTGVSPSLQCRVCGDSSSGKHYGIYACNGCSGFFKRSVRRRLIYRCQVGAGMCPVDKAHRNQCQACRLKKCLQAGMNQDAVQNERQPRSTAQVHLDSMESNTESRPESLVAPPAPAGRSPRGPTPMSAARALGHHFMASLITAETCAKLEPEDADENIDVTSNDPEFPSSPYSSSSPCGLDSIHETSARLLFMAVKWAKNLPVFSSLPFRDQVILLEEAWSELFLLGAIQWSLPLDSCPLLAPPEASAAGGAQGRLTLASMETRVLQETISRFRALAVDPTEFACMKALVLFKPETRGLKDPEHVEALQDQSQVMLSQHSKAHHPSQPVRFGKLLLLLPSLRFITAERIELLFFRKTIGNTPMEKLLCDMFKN
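Format: 1536-well format; test system: GST-NR2E3 and biotin-RetCOR proteins; read-out basis: percent inhibition of TR-FRET ratio; timing: 5 h incubation at 4 °C; detection: time-resolved FRET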
rCAG binder-1 – molecules binding r(CAG) RNA repeats; r(CAG) RNA repeat, TO-PRO-1 dye displacement fluorescence; inhibition, % at 3 µM; actives 1.3% (n = 370,000); AID 651821;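 active means inhibition above the plate cutoff, the mean of all test compounds on that plate plus 3 SD, cut at about 35% in these data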;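 further: 0% = DMSO alone and 100% = 100 µM mitoxantrone as full dye displacement; higher means more dye released from RNA so lower well fluorescence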
PG9 Ab binder – PG9 antibody binding by small molecule; TR-FRET gp120-PG9 antibody binding; inhibition, % at 6.7 µM; actives 0.43% (n = 360,000); AID 624416; in the data active means inhibition above about 8.5%
NR2E3 ag-2 – human photoreceptor-specific nuclear receptor agonism | AID 602229 | CHO-S Gal4-NCOR/VP16-NR2E3 two-hybrid, luciferase | actives 0.35% (n = 360,000) | inhibition of corepressor binding, % at 3.98 µM | Q9Y5X4;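 active means inhibition above the mean of all tested compounds plus 3 SD, cut at about 70% in these data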;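 further: 0% = DMSO with NR2E3 transfected cells and 100% = cells lacking NR2E3 construct; higher means lower luciferase signal from less NR2E3 corepressor binding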
rCAG bind conf – r(CAG) RNA repeat binding, confirmation | inhibition, % at 3 µM | actives 70% (n = 4,300) | shares compounds with rCAG binder-1 | TO-PRO-1 dye displacement fluorescence;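 active means inhibition above a per-plate cutoff, the mean inhibition of sample wells plus 3 SD, cut at about 35% in these data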;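 further: loss of TO-PRO-1 fluorescence as compound displaces dye from 1x1 AA loop RNA; 0% = DMSO only wells and 100% = 100 µM mitoxantrone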
dCAG dye counter – DNA CAG dye complex inhibition counter-screen. shares compounds with rCAG binder-1. d(CAG) DNA oligo TO-PRO-1 dye displacement, fluorescence. inhibition, % at 3 µM. actives 94% (n = 4,300). AID 652068;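 active means inhibition above its plate's cutoff, the mean test-well inhibition plus 3 SD, cut at about 4.8% in these data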;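 further: 0% = DNA dye mix with DMSO and 100% = 100 µM mitoxantrone; hits displace the dye from DNA and so lower well fluorescence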
DNA CAG DR – DNA CAG dye complex inhibition, dose response counter-screen | IC50, µM | DNA CAG/GTC duplex TO-PRO-1 dye displacement fluorescence | actives 20% (n = 250) | shares compounds with rCAG binder-1 | AID 686960; in the data active means IC50 below about 10 µM
dCAG DNA bind – DNA CAG dye complex inhibition, late stage dose response. IC50, µM. d(CAG) DNA duplex TO-PRO-1 dye displacement, fluorescence. shares compounds with rCAG binder-1. actives 80% (n = 30). AID 720649
rCAG binder-2 – r(CAG) repeat RNA binding, TO-PRO-1 displacement; shares compounds with rCAG binder-1; r(CAG) RNA TO-PRO-1 dye displacement, fluorescence; IC50, µM; actives 100% (n = 30); AID 720651
* hit, by the source's call. In the library only some 2.6% were active in any assay of this set; here they are far more common. Unless noted, how the calls were made is not given here.

What do the screens show for `N#Cc1ccc(C2=NC(C(F)(F)F)(C(F)(F)F)c3c(n(Cc4ccco4)c(=O)[nH]c3=O)N2)cc1`?
Rev-erbA mod: -4; NR2E3 ag-1: 0; rCAG binder-1: 36*; PG9 Ab binder: 2; NR2E3 ag-2: -25; rCAG bind conf: 37*; dCAG dye counter: 7.1*; DNA CAG DR: >30; dCAG DNA bind: inactive; rCAG binder-2: 3.6*

What do the screens show for `CCN1C(=O)CS/C1=N\S(=O)(=O)c1ccc(Cl)cc1`?
Rev-erbA mod: -1; NR2E3 ag-1: 2; rCAG binder-1: 4; PG9 Ab binder: -1; NR2E3 ag-2: 9

What do the screens show for `CC(OC(=O)c1cc2sccc2n1C)C(=O)NCc1cccs1` (stereo not given)?
Rev-erbA mod: -3; NR2E3 ag-1: -1; rCAG binder-1: -2; PG9 Ab binder: -1; NR2E3 ag-2: 7

How did CCc1nnc(NS(=O)(=O)c2ccc(N/C=C/C(=O)c3ccc(C)cc3)cc2)s1 do in these assays?
Rev-erbA mod: 0; NR2E3 ag-1: 2; rCAG binder-1: 50*; PG9 Ab binder: 0; NR2E3 ag-2: -52; rCAG bind conf: 72*; dCAG dye counter: 34*; DNA CAG DR: 9.6*

How did CC1=C(C(=O)Nc2ccccc2)C(c2ccc(C)o2)n2c(s/c(=C\c3ccco3)c2=O)=N1 (stereo not given) do in these assays?
Rev-erbA mod: -14; rCAG binder-1: 38*; PG9 Ab binder: -2; NR2E3 ag-2: -12; rCAG bind conf: 12; dCAG dye counter: 7.1*

What do the screens show for `O=C(/C=C/[C@H]1O[C@@H](n2ccc(=O)[nH]c2=O)[C@H](O)[C@@H]1O)NCCN1CCCCC1`?
Rev-erbA mod: -1; rCAG binder-1: 2; PG9 Ab binder: -3; NR2E3 ag-2: 13

Results for COC(=O)c1scc(C#N)c1N/N=C(\C#N)S(=O)(=O)c1ccc(Cl)cc1 ?
Rev-erbA mod: -4; NR2E3 ag-1: 5; rCAG binder-1: 41*; PG9 Ab binder: 1; NR2E3 ag-2: -25; rCAG bind conf: 66*; dCAG dye counter: 21*

How did CCCCCCCCNCCS(=O)(=O)NN1CCOCC1 do in these assays?
Rev-erbA mod: -2; rCAG binder-1: 1; PG9 Ab binder: -2; NR2E3 ag-2: -17

How did COC(=O)c1c(NS(=O)(=O)c2ccc3ccccc3c2)sc2c1CCCC2 do in these assays?
Rev-erbA mod: 0; NR2E3 ag-1: 3; rCAG binder-1: 44*; PG9 Ab binder: -1; NR2E3 ag-2: 8; rCAG bind conf: 70*; dCAG dye counter: 32*; DNA CAG DR: inactive; dCAG DNA bind: 2.9*; rCAG binder-2: 1*

How did CCOC(=O)c1sc(N2C(=O)C(O)=C(C(=O)c3ccco3)C2c2cccc(Cl)c2)nc1C (stereo not given) do in these assays?
Rev-erbA mod: 1; NR2E3 ag-1: 5; rCAG binder-1: 74*; PG9 Ab binder: 1; NR2E3 ag-2: -87; rCAG bind conf: 57*; dCAG dye counter: 19*

Results for Cc1c(C)c2c(OCC(=O)N[C@@H](Cc3ccccc3)C(=O)O)cc3c(c2oc1=O)CCC(C)(C)O3 ?
Rev-erbA mod: -4; NR2E3 ag-1: 2; rCAG binder-1: 45*; PG9 Ab binder: 0; NR2E3 ag-2: 10; rCAG bind conf: 48*; dCAG dye counter: 13*

What do the screens show for `N#Cc1c(C(F)(F)F)cc(-c2ccc(F)cc2)nc1SCC(=O)O`?
Rev-erbA mod: -2; NR2E3 ag-1: -1; rCAG binder-1: 14; PG9 Ab binder: -2; NR2E3 ag-2: 2

Results for O=C(NCc1ccccc1)c1cccc2c1C(=O)c1ccc(/C=C/c3ccccc3)cc1S2(=O)=O ?
Rev-erbA mod: -5; rCAG binder-1: 8; PG9 Ab binder: 4; NR2E3 ag-2: -2

Results for O=C(Nc1nc(-c2ccco2)c(-c2ccco2)s1)C1CCC1 ?
Rev-erbA mod: -11; NR2E3 ag-1: -1; rCAG binder-1: 37*; PG9 Ab binder: -9; NR2E3 ag-2: 22; rCAG bind conf: 21; dCAG dye counter: 11*

How did CC1=C(C#N)c2nc(N)c(C#N)c(C)c2/C1=C\c1ccc(-c2ccccc2C(=O)O)o1 do in these assays?
Rev-erbA mod: -2; rCAG binder-1: 46*; PG9 Ab binder: -5; NR2E3 ag-2: -4; rCAG bind conf: 69*; dCAG dye counter: 32*; DNA CAG DR: inactive; dCAG DNA bind: 2.8*; rCAG binder-2: 1.1*

What do the screens show for `Nc1cc2cccnc2cc1Cl`?
Rev-erbA mod: -38; rCAG binder-1: 41*; PG9 Ab binder: -4; NR2E3 ag-2: -27; rCAG bind conf: 5; dCAG dye counter: 1

What do the screens show for `CCCCc1c(Cc2ccccc2)ncn1CCc1ccccc1OC`?
Rev-erbA mod: 0; rCAG binder-1: 1; PG9 Ab binder: 0; NR2E3 ag-2: 21

What do the screens show for `Cc1ccc([C@H]2C(C(=O)O)=C[C@@H](CC3CCCC3)N2S(=O)(=O)c2ccc(C)cc2)cc1`?
Rev-erbA mod: 6; rCAG binder-1: 68*; PG9 Ab binder: 1; NR2E3 ag-2: -4; rCAG bind conf: 73*; dCAG dye counter: 27*; DNA CAG DR: inactive

What do the screens show for `O=C(CN1CCN(S(=O)(=O)c2ccccc2)CC1)N1CCc2ccccc21`?
Rev-erbA mod: 2; NR2E3 ag-1: 2; rCAG binder-1: 4; PG9 Ab binder: 0; NR2E3 ag-2: 6

How did Cc1cc(C)c2nc(N3C(=O)C(O)=C(C(=O)c4ccco4)C3c3ccc(O)cc3)sc2c1 (stereo not given) do in these assays?
Rev-erbA mod: -6; NR2E3 ag-1: 5; rCAG binder-1: 84*; PG9 Ab binder: -1; NR2E3 ag-2: -71; rCAG bind conf: 81*; dCAG dye counter: 43*

What do the screens show for `COc1cccc(NC(=O)C2CCCN2C(=O)NCc2ccccc2)c1` (stereo not given)?
Rev-erbA mod: 1; rCAG binder-1: 4

How did CCc1ccc(NC(=O)C(C)Sc2nc(-c3ccco3)c(C#N)c(=O)[nH]2)cc1 (stereo not given) do in these assays?
Rev-erbA mod: -1; NR2E3 ag-1: 2; rCAG binder-1: 79*; PG9 Ab binder: 3; NR2E3 ag-2: 3; rCAG bind conf: 70*; dCAG dye counter: 33*; DNA CAG DR: 9.7*; dCAG DNA bind: 3.3*; rCAG binder-2: 1.1*
